This is a sample that favours compounds with a hit; in the whole collection about 1.8% have one here.
NPY-Y1 antag: blocks the human neuropeptide Y Y1 receptor. P25929. HEK293-CNG Y1 cells, membrane potential fluorescence; NPY at EC95, then isoproterenol. inhibition, % at 3.6 µM. actives 1% (n = 200,000). AID 1040;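 active means inhibition above the campaign mean inhibition of all tested compounds plus 3 SD, cut at about 20% in these data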
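Material: HEK293 Y1/CNG channel cell line; also added: NPY (25 nM), isoproterenol (1 µM), Ro 20-1724 (25 µM); doses: one concentration, 3.6 µM, in 0.4% DMSO; schedule: compound incubation 1 h at room temperature, readout 45 min post-stimulation; technique: membrane potential fluorescence; measure: fluorescence ratio normalized to % inhibition between controls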
NPY-Y1 PAM-ag: potentiators or agonists of human neuropeptide Y receptor Y1; P25929; NPY-Y1 expressing cells, potentiator/agonist activation; activation, % at 3.6 µM; actives 0.37% (n = 220,000); in the data active means activation above about 33%, passing the limit was not always enough;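 further: cells stimulated with NPY at EC10 then isoproterenol at EC100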
NPY2 pot ag: human NPY-Y2 potentiation or agonism, primary screen. cells expressing NPY-Y2, potentiator/agonist read-out. activation, % at 3.6 µM. actives 0.45% (n = 220,000). AID 1359; in the data active means activation above about 27%;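 further: cells stimulated with NPY near EC25 plus isoproterenol at EC100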
Target sequence (P49146 whole entry, looked up): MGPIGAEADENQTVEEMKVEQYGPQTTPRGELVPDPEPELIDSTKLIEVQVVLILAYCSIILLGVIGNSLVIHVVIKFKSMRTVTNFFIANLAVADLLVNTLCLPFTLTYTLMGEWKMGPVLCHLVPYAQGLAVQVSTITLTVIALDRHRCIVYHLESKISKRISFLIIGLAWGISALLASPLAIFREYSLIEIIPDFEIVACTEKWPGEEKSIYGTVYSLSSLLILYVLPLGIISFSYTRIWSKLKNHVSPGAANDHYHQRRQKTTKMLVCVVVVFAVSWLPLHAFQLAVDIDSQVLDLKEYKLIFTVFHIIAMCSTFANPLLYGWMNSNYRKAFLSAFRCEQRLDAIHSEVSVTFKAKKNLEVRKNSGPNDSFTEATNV
NPY Y2 blocker: antagonists of human neuropeptide Y receptor Y2 | P49146 | inhibition, % at 2.7 µM | NPY-Y2 expressing cells, antagonist mode | actives 0.99% (n = 140,000)
NPY-Y1 ant conf: confirmation of human neuropeptide Y receptor Y1 antagonists | actives 21% (n = 1,200) | shares compounds with NPY-Y1 antag | inhibition, % at 3.6 µM | HEK293-CNG NPY-Y1, membrane potential fluorescence, cAMP; NPY challenge against isoproterenol-raised cAMP; in the data active means inhibition above about 20%
NPY-Y2 antag ct: antagonizes human NPY-Y2, counter-screen to NPY-Y1 antagonists; AID 1255; shares compounds with NPY-Y1 antag; inhibition, % at 3.6 µM; HEK293 NPY-Y2 CNG membrane potential fluorescence, antagonism; cells given NPY, then isoproterenol; actives 28% (n = 1,200)
Large screens that a line does not name were inactive (follow-up assays come after a bar, where shown); ! = a repeat was not active. Unless noted, no stated cut-off is given here; in the data, active means inhibition above about 17%; inactive means the rest.

Brc1ccc(-c2csc(/N=C/N3CCCC3)n2)cc1	NPY-Y1 antag 32 (no result: NPY Y2 blocker) | NPY-Y1 ant conf 31 | NPY-Y2 antag ct inactive
Cc1ccc(OCCOCCn2ccnc2)c(Br)c1	none
Cc1ccc(Cc2cnc(NC(=O)/C(C#N)=C/c3ccc(-c4ccccc4[N+](=O)[O-])o3)s2)cc1	NPY-Y1 antag 27 | NPY-Y1 ant conf 50 | NPY-Y2 antag ct 46
O=[N+]([O-])c1ccc2c(c1Nc1ccccc1)=NC1(CCCCC1)N=2	none
O=C(Nc1ccc(Nc2ccccc2)cc1)C(Cl)(Cl)Cl	none
COCCNC(=O)Cn1cc(/C=N/NC(=O)c2ccc(Oc3ccc(O)cc3)cc2)c2ccccc21	none (no result: NPY Y2 blocker)
O=C(NCCCN1CCOCC1)C(C(=O)NCCCN1CCOCC1)c1ncc(C(F)(F)F)cc1Cl	none (no result: NPY Y2 blocker)
Fc1ccc(-c2n[nH]c(=S)n2/N=C/c2c[nH]c3ccccc23)cc1	none
CCCCNC(=O)c1sc2nc(C)cc(COC)c2c1-n1cccc1	NPY-Y1 antag 21 | NPY-Y1 ant conf inactive | NPY-Y2 antag ct inactive
CC(C)Oc1ccc(C(=O)Nc2cccc3cccnc23)cc1	NPY-Y1 antag 22.1 (no result: NPY Y2 blocker) | NPY-Y1 ant conf inactive | NPY-Y2 antag ct 23.6
Cc1ccc(-c2nc(CCN3C(=O)c4ccccc4C3=O)cs2)cc1	NPY-Y1 antag 25.1 | NPY-Y1 ant conf inactive | NPY-Y2 antag ct inactive
COc1ccc(N2CCN(c3oc(-c4ccco4)nc3C#N)CC2)cc1	NPY-Y1 antag 22 | NPY-Y1 ant conf inactive | NPY-Y2 antag ct inactive
COC(=O)c1ccncc1C(=O)Nc1ccc(F)cc1	none (no result: NPY Y2 blocker)
N/C(=N\OC(=O)Cc1cccs1)c1ccc([N+](=O)[O-])cc1	NPY-Y1 antag 24 | NPY-Y1 ant conf inactive | NPY-Y2 antag ct inactive
OCCCNCc1cccc2ccccc12	none
Cc1ccc(NC(=S)Nc2cccnc2)c(S(=O)(=O)N2CCCCC2)c1	none (no result: NPY Y2 blocker)
O=C(Nc1nc(-c2cccc3ccccc23)cs1)c1cnccn1	none
COC(=O)N/N=C/c1sc(N2CCCCC2)nc1-c1cccs1	none (no result: NPY Y2 blocker)
CCCn1c(SCC(=O)NCc2ccc(F)cc2)n[nH]c1=O	none (no result: NPY Y2 blocker)
O=C(/C=C/c1ccccc1[N+](=O)[O-])c1ccccc1Br	none (no result: NPY Y2 blocker)
CC(=O)Nc1ccc(OC(F)(F)C(F)F)c(NC(C)=O)c1	none
O=C(c1ccco1)N(CCC(c1ccccc1)c1ccco1)Cc1ccc(F)cc1 (stereo not given)	NPY-Y1 antag 25 | NPY-Y1 ant conf inactive | NPY-Y2 antag ct inactive
C/C=C/c1ccccc1OCc1ccc(C(=O)O)o1	NPY-Y1 antag 22 | NPY-Y1 ant conf inactive | NPY-Y2 antag ct inactive
Cc1cc2cc(C)c(NCCNC(=O)c3ccccc3F)nc2cc1C	NPY-Y1 antag 32 (no result: NPY Y2 blocker) | NPY-Y1 ant conf inactive | NPY-Y2 antag ct 29
COc1ccc(OC)c(C2=Nn3c(nnc3-c3cc(OC)c(OC)c(OC)c3)SC2)c1	NPY-Y1 antag 27 | NPY-Y1 ant conf 24 | NPY-Y2 antag ct 29
COc1ccc(-c2nc(CN3CCN(c4cc(C)nc(C)c4)CC3)c(C)o2)c2ccccc12	NPY-Y1 antag 23 (no result: NPY Y2 blocker) | NPY-Y1 ant conf inactive | NPY-Y2 antag ct 29
O=C(Nc1ccccc1N1CCN(c2ccccc2)CC1)c1ccccc1F	NPY-Y1 antag 36.4 (no result: NPY Y2 blocker) | NPY-Y1 ant conf inactive | NPY-Y2 antag ct inactive
O=C1c2ccccc2N2C(=O)c3ccccc3C2N1O (stereo not given)	none
COC(=O)C1=CN(CCOC23CC4CC(CC(C4)C2)C3)C=C(C(=O)OC)C1c1ccsc1	NPY-Y1 antag 31 (no result: NPY Y2 blocker) | NPY-Y1 ant conf 41 | NPY-Y2 antag ct 24
Cc1cc(C(=O)COC(=O)c2ccccc2O)c(C)n1Cc1cccs1	none
CN(CCOC(=O)c1cccc(F)c1)Cc1ccccc1	NPY-Y1 antag 26 | NPY-Y1 ant conf inactive | NPY-Y2 antag ct inactive
O=C(Nc1ccc(Cl)cc1)C1C2CCC3C(CCC21)C3(Cl)Cl (stereo not given)	none
C=C(C)CNC(=S)NN=C1c2ccccc2-c2ccccc21	NPY-Y1 antag 33 (no result: NPY Y2 blocker) | NPY-Y1 ant conf 36 | NPY-Y2 antag ct 69
COc1ccc2cc(Br)ccc2c1CC(=O)N(C)C	none (no result: NPY Y2 blocker)
